Measured values: ChEMBL document CHEMBL1125298, “Hypocholesterolemic activity of synthetic and natural tocotrienols” (J Med Chem, 1992)
≈ marks a conversion by molar mass, not a printed value. Where “and” joins values, the source holds several entries; their conditions need not be identical. Equal entries are not always repeated.

Assays:
Rattus norvegicus [1] = species: Rattus norvegicus; assay: Inhibitory concentration required to inhibit cholesterol synthesis in isolated rat Hepatocytes; type: functional, Hepatocyte
Gallus gallus [2] = species: Gallus gallus; assay: Compound is evaluated for the effect on lipid metabolism in 6-week-old male chickens at a concentration of 20 ppm in the diet and measured for HDL cholesterol (dose 15 p.p.m.); type: functional
Gallus gallus [3] = species: Gallus gallus; assay: Compound is evaluated for the effect on lipid metabolism in 6-week-old male chickens at a concentration of 20 ppm in the diet and measured for LDL cholesterol (dose 15 p.p.m.); type: functional
How it was run: (§1)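 Male chicks were raised 2 weeks on a corn-soybean control diet, then fed 4 weeks on control diet or the same diet with compound added. All birds were fasted 36 h and refed 48 h before sacrifice. Serum cholesterol is given as mg/100 mL.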

Gallus gallus [4] = species: Gallus gallus; assay: picomoles of mevalonic acid synthesized per minute per mg of microsomal protein (dose 15 p.p.m.); type: functional, organism-based
Rattus norvegicus [5] = species: Rattus norvegicus; assay: Percent inhibition at 250 ug/mL of binary mixtures of compound and alpha-tocotrienol on cholesterol synthesis in rat hepatocytes; type: functional, Hepatocyte
HepG2 [6] = assay: Compound evaluated for Percent inhibition of cholesterol synthesis from HMG-CoA Reductase in HepG2 cell; type: functional, Homo sapiens
Gallus gallus [7] = species: Gallus gallus; assay: Compound is evaluated for the effect on lipid metabolism in 6-week-old male chickens at a concentration of 20 ppm in the diet and measured for total cholesterol (dose 30 p.p.m.); type: functional
Rattus norvegicus [8] = species: Rattus norvegicus; assay: Compound is evaluated for the inhibition of cholesterol biosynthesis in isolated rat hepatocytes at the concentration 125 (ug/mL); type: functional, Hepatocyte
Gallus gallus [9] = species: Gallus gallus; assay: Compound is evaluated for the effect on lipid metabolism in 6-week-old male chickens at a concentration of 20 ppm in the diet and measured for LDL cholesterol; type: functional; how it was run: as §1
Gallus gallus [10] = species: Gallus gallus; assay: picomoles of mevalonic acid synthesized per minute per mg of microsomal protein(dose 45 p.p.m.); type: functional, organism-based
Gallus gallus [11] = species: Gallus gallus; assay: picomoles of mevalonic acid synthesized per minute per mg of microsomal protein; type: functional, organism-based
Gallus gallus [12] = species: Gallus gallus; assay: Compound is evaluated for the effect on lipid metabolism in 6-week-old male chickens at a concentration of 20 ppm in the diet and measured for LDL cholesterol (dose 30 p.p.m.); type: functional; how it was run: as §1
Gallus gallus [13] = species: Gallus gallus; assay: Compound is evaluated for the effect on lipid metabolism in 6-week-old male chickens at a concentration of 20 ppm in the diet and measured for total cholesterol (dose 15 p.p.m.); type: functional
HepG2 [14] = assay: Compound evaluated for Percent inhibition of cholesterol synthesis from [14C]acetate in HepG2 cell; type: functional, Homo sapiens
Gallus gallus [15] = species: Gallus gallus; assay: Compound is evaluated for the effect on lipid metabolism in 6-week-old male chickens at a concentration of 20 ppm in the diet and measured for HDL cholesterol; type: functional
Rattus norvegicus [16] = species: Rattus norvegicus; assay: Compound is evaluated for the inhibition of cholesterol biosynthesis in isolated rat hepatocytes at the concentration 250 (ug/mL); type: functional, Hepatocyte
Gallus gallus [17] = species: Gallus gallus; assay: Compound is evaluated for the effect on lipid metabolism in 6-week-old male chickens at a concentration of 20 ppm in the diet and measured for LDL cholesterol (dose 45 p.p.m.); type: functional; how it was run: as §1
Gallus gallus [18] = species: Gallus gallus; assay: Compound is evaluated for the effect on lipid metabolism in 6-week-old male chickens at a concentration of 20 ppm in the diet and measured for total cholesterol (dose 45 p.p.m.); type: functional
Gallus gallus [19] = species: Gallus gallus; assay: Compound is evaluated for the effect on lipid metabolism in 6-week-old male chickens at a concentration of 20 ppm in the diet and measured for HDL cholesterol (dose 30 p.p.m.); type: functional
Gallus gallus [20] = species: Gallus gallus; assay: picomoles of mevalonic acid synthesized per minute per mg of microsomal protein(dose 30 p.p.m.); type: functional, organism-based
Gallus gallus [21] = species: Gallus gallus; assay: Compound is evaluated for the effect on lipid metabolism in 6-week-old male chickens at a concentration of 20 ppm in the diet and measured for total cholesterol; type: functional
Rattus norvegicus [22] = species: Rattus norvegicus; assay: Compound is evaluated for the inhibition of cholesterol biosynthesis in isolated rat hepatocytes at the concentration 500 ug/mL; type: functional, Hepatocyte
Gallus gallus [23] = species: Gallus gallus; assay: Compound is evaluated for the effect on lipid metabolism in 6-week-old male chickens at a concentration of 20 ppm in the diet and measured for HDL cholesterol (dose 45 p.p.m.); type: functional
HepG2 [24] = assay: Compound evaluated for percent inhibition of cholesterol synthesis from HMG-CoA Reductase in HepG2 cell; type: functional, Homo sapiens
HepG2 [25] = assay: Compound evaluated for percent inhibition of cholesterol synthesis from [14C]acetate in HepG2 cell; type: functional, Homo sapiens; set-up: concentration or dose not given beside the values
Rattus norvegicus [26] = species: Rattus norvegicus; assay: Percent inhibition at 250 ug/mL of binary mixtures of compound and gamma-tocotrienol on cholesterol synthesis in rat hepatocytes; type: functional, Hepatocyte
Rattus norvegicus [27] = species: Rattus norvegicus; assay: Percent inhibition at 250 ug/mL of binary mixtures of compound and delta-tocotrienol on cholesterol synthesis in rat hepatocytes; type: functional, Hepatocyte
Rattus norvegicus [28] = species: Rattus norvegicus; assay: Compound is evaluated for the inhibition of cholesterol biosynthesis in isolated rat hepatocytes at the concentration 500 (ug/mL); type: functional, Hepatocyte
[29] = Rattus norvegicus, Hepatocyte, read-out: IC50

Row | Compound | IC50 (Rattus norvegicus [1]; [29]) | IC50 (Rattus norvegicus [1]; hepatocyte) | Inhibition (HepG2 [6]) | Inhibition (Rattus norvegicus [8]) | LDL cholesterol (Gallus gallus [9]) | HMGR activity (Gallus gallus [11]) | Inhibition (HepG2 [14]) | HDL cholesterol (Gallus gallus [15]) | Inhibition (Rattus norvegicus [16]) | Total cholesterol (Gallus gallus [21]) | Inhibition (Rattus norvegicus [22]) | Inhibition (HepG2 [24]) | Inhibition (HepG2 [25]) | other results
1 | CC(C)=CCC/C(C)=C/CC/C(C)=C/CC[C@]1(C)CCc2cc(O)c(C)c(C)c2O1 [GAMMA-TOCOTRIENOL] | 270 µg/mL (≈ 658 µM) | 360 µg/mL (≈ 877 µM) | 64% | 28% | 41 mg 100ml-1 | 494 | 78% | 102 mg 100ml-1 | 48% and 34% | 151 mg 100ml-1 | 61% | – | – | HDL cholesterol (Gallus gallus [2]): 97 mg 100ml-1; LDL cholesterol (Gallus gallus [3]): 42 mg 100ml-1; HMGR activity (Gallus gallus [4]): 606; Inhibition (Rattus norvegicus [5]): 64%; Total cholesterol (Gallus gallus [7]): 132 mg 100ml-1; HMGR activity (Gallus gallus [10]): 546; LDL cholesterol (Gallus gallus [12]): 35 mg 100ml-1; Total cholesterol (Gallus gallus [13]): 141 mg 100ml-1; LDL cholesterol (Gallus gallus [17]): 29 mg 100ml-1; Total cholesterol (Gallus gallus [18]): 125 mg 100ml-1; HDL cholesterol (Gallus gallus [19]): 95 mg 100ml-1; HMGR activity (Gallus gallus [20]): 561; inhibition at 500 µg/mL (Rattus norvegicus [22]; Rattus norvegicus, Hepatocyte): 60%; HDL cholesterol (Gallus gallus [23]): 94 mg 100ml-1
2 | CC(C)=CCC/C(C)=C/CC/C(C)=C/CCC1(C)CCc2cc(O)ccc2O1 (racemic) | – | – | – | – | – | – | – | – | – | – | – | 56% | 63% | –
3 | CC(C)=CCC/C(C)=C/CC/C(C)=C/CC[C@]1(C)CCc2c(C)c(O)c(C)c(C)c2O1 [ALPHA-TOCOTRIENOL] | > 1000 µg/mL | 1300 µg/mL (≈ 3060 µM) | 15% | 8% | 55 mg 100ml-1 | 670 | 32% | 102 mg 100ml-1 | 8% and 20% | 155 mg 100ml-1 | 12% and 33% | – | – | Inhibition (Rattus norvegicus [26]): 49%; Inhibition (Rattus norvegicus [27]): 53%
4 | Cc1c(O)cc2c(c1C)OC(C)(CCCC(C)CCCC(C)CCCC(C)C)CC2 (stereo not drawn) | – | – | – | – | – | – | – | – | – | – | – | 0% | 3% | –
5 | CC(C)=CCC/C(C)=C/CC/C(C)=C/CC[C@]1(C)CCc2cc(O)cc(C)c2O1 [DELTA-TOCOTRIENOL] | 260 µg/mL (≈ 656 µM) | 340 µg/mL (≈ 857 µM) | 65% | 26% | 41 mg 100ml-1 | 550 | 77% | 99 mg 100ml-1 | 49% and 33% | 141 mg 100ml-1 | – | – | – | Inhibition (Rattus norvegicus [28]): 62% and 63%
